The source of these data is ChEMBL document CHEMBL1132552, “Synthesis, characterization, and structure-activity relationships of amidine-substituted (bis)benzylidene-cycloketone olefin isomers as potent and selective factor Xa inhibitors” (J Med Chem, 1999).

The term Ki denotes a dissociation constant, usually derived from enzyme kinetics or from competition with a known ligand.

One test deals with Coagulation factor X (Homo sapiens, UniProt P00742). Briefly: In vitro inhibition of human coagulation factor Xa (Xa) in a purified enzyme system. In short, it runs like this:
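Buffer: 150 mM NaCl, 2.5 mM CaCl₂, 50 mM Tris-HCl pH 7.5, 0.1% PEG 6000. For very tight binding, enzyme was lowered to 0.1 nM, or data at 0.3 and 1 nM enzyme were fitted to a modified Morrison equation.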

Test [1] deals with T1, Serine protease 1 (Bos taurus, UniProt P00760).
T1 sequence (P00760 whole entry): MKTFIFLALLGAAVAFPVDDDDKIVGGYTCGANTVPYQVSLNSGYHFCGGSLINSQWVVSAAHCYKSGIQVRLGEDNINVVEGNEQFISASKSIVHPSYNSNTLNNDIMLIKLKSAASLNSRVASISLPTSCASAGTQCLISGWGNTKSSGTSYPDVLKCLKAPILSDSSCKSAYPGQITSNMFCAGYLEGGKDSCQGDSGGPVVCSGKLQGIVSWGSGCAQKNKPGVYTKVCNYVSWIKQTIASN
Briefly: In vitro inhibition of bovine trypsin(Trp). The method in brief:
(§1)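 Buffer was 150 mM NaCl, 2.5 mM CaCl₂, 50 mM Tris-HCl pH 7.5, 0.1% PEG 6000. Read in a microplate reader at ~23 °C in the dark across varying inhibitor concentrations. Ki from competitive treatment; duplicate runs.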

For another test, the target named is Prothrombin (Homo sapiens, UniProt P00734). The test can be described thus: In vitro inhibition of human thrombin(FIIa). The method in brief: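 Medium: 150 mM NaCl, 2.5 mM CaCl₂, 50 mM Tris-HCl pH 7.5, 0.1% PEG 6000. Microplate reader readings at room temperature (~23 °C), light excluded, varying inhibitor concentrations. Competitive Ki derived; assays in duplicate.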

Test [2] has as its target T1, Serine protease 1. Briefly: In vitro inhibition of bovine trypsin (Trp). In short, it runs like this:
as §1

Chain of Coagulation factor X (P00742 41-179 limits assumed): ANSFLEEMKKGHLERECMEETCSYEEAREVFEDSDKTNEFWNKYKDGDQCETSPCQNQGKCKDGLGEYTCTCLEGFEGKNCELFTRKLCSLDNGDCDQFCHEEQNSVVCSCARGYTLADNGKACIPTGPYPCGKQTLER
Chain of Coagulation factor X (P00742 235-488 limits assumed): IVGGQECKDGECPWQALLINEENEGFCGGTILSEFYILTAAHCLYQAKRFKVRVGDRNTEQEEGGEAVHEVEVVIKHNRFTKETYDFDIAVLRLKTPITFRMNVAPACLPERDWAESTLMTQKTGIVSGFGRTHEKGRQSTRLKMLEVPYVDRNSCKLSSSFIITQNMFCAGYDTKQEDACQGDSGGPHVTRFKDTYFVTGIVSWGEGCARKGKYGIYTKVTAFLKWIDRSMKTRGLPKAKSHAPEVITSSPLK

As for `NC(=O)c1ccc(/C=C2/CCCC/C(=C\c3ccc(C(N)=O)cc3)C2=O)cc1`, the Ki at Coagulation factor X is > 5 µM.

As for `C/N=C(\N)c1ccc(/C=C2/CCCC/C(=C/c3ccc(C(=N)N)cc3)C2=O)cc1`, the figures for the Ki at Serine protease 1 [1], on Coagulation factor X and at Prothrombin were 0.03 µM, 0.012 µM and 1.6 µM, respectively.

For `CN(C)C(=N)c1ccc(/C=C2/CCCC/C(=C/c3ccc(C(=N)N(C)C)cc3)C2=O)cc1`, the Ki at Serine protease 1 [1] was > 5 µM; at Coagulation factor X, 1.6 µM; on Prothrombin, > 5 µM.

In the case of `N=C(N)c1ccc(/C=C2/CCCCCC/C(=C\c3ccc(C(=N)N)cc3)C2=O)cc1`, the Ki at Serine protease 1 [1] worked out at 0.34 µM; at Coagulation factor X it was 0.32 µM.

As to `CN(C)C(=N)c1ccc(/C=C2/CCCC/C(=C\c3ccc(C(=N)N(C)C)cc3)C2=O)cc1`, the Ki on Serine protease 1 [1], at Coagulation factor X and at Prothrombin was > 5 µM throughout.

For the compound `N=C(N)c1ccc(/C=C2\CCCC/C(=C/c3ccc(C(N)=O)cc3)C2=O)cc1`, the Ki at Serine protease 1 [1] was 0.5 µM; on Coagulation factor X, 1.85 µM; on Prothrombin, 0.35 µM.

Regarding `CCOC(=O)N1C/C(=C/c2ccc(C(=N)N)cc2)C(=O)/C(=C/c2ccc(C(=N)N)cc2)C1`, the figures for the Ki at Serine protease 1 [1], on Coagulation factor X and at Prothrombin were 0.061 µM, 0.225 µM and 0.63 µM, respectively.

As to `N=C(N)c1ccc(/C=C2\CCCCCCC/C(=C\c3ccc(C(=N)N)cc3)C2=O)cc1`, the Ki at Serine protease 1 [1] was found to be 3 µM; at Coagulation factor X, 0.96 µM; on Prothrombin, 0.73 µM.

As to `N=C(N)c1ccc(/C=C2\CC/C(=C\c3ccc(C(=N)N)cc3)C2=O)cc1`, the Ki was 0.59 µM on Serine protease 1 [1], 4.6 µM at Coagulation factor X and 2.2 µM at Prothrombin.

As to `COC(=O)C1C/C(=C/c2ccc(C(=N)N)cc2)C(=O)/C(=C\c2ccc(C(=N)N)cc2)C1` (stereo not drawn), the Ki at Serine protease 1 [1] is 0.1 µM; at Coagulation factor X it was 0.0048 µM; on Prothrombin, 1.1 µM.

Take `N=C(N)c1ccc(/C=C2\CCCC/C(=C\c3ccc(C(N)=O)cc3)C2=O)cc1`: the Ki on Serine protease 1 [1], on Coagulation factor X and on Prothrombin was > 0.5 µM each time.

Consider `CN(C)C(=N)c1ccc(/C=C2\CCCC/C(=C\c3ccc(C(=N)N(C)C)cc3)C2=O)cc1`, for which the inhibition constant (Ki) at Coagulation factor X, on Prothrombin and at Serine protease 1 [2] was > 5 µM in each case.

With `N=C(N)c1ccc(/C=C2/CCC/C(=C\c3ccc(C(=N)N)cc3)C2=O)cc1`, the figures for the Ki at Serine protease 1 [1] and at Prothrombin were 0.26 µM and 0.12 µM, respectively.

For the compound `NC(=O)c1ccc(/C=C2/CCCC/C(=C/c3ccc(C(N)=O)cc3)C2=O)cc1`, the Ki on Serine protease 1 [1] is > 5 µM; at Coagulation factor X it was > 5 µM; on Prothrombin, 2.9 µM.

As to `N=C(N)c1ccc(/C=C2/CCCCC/C(=C/c3ccc(C(=N)N)cc3)C2=O)cc1`, the Ki is 0.1 µM on Serine protease 1 [1], 0.0046 µM at Coagulation factor X and 0.3 µM on Prothrombin.

For `N=C(N)c1ccc(/C=C2\CC(c3ccccc3)C/C(=C\c3ccc(C(=N)N)cc3)C2=O)cc1` (stereo not drawn), the Ki at Serine protease 1 [1] was 0.056 µM; on Coagulation factor X it was 3.3 µM; at Prothrombin it was 0.63 µM.

As to `N=C(N)c1ccc(/C=C2/CC(c3ccccc3)C/C(=C/c3ccc(C(=N)N)cc3)C2=O)cc1` (stereo not drawn), the values for the Ki at Serine protease 1 [1], at Coagulation factor X and at Prothrombin were 0.1 µM, 0.0052 µM and 1.7 µM, respectively.

Turning to `N=C(N)c1ccc(/C=C2/CCC/C(=C/c3ccc(C(=N)N)cc3)C2=O)cc1`, the Ki amounted to 0.44 µM on Serine protease 1 [1], 0.018 µM on Coagulation factor X and 0.81 µM at Prothrombin.

Consider `N=C(N)c1ccc(/C=C2/CCCCC/C(=C\c3ccc(C(=N)N)cc3)C2=O)cc1`, for which the Ki was found to be 0.03 µM on Serine protease 1 [1] and 0.13 µM on Coagulation factor X.

Consider `COC(=O)C1C/C(=C\c2ccc(C(=N)N)cc2)C(=O)/C(=C/c2ccc(C(=N)N)cc2)C1` (stereo not drawn), for which the Ki on Serine protease 1 [1] is 0.072 µM; at Coagulation factor X, > 5 µM; on Prothrombin it was 4.4 µM.

As for `CN(C)C(=N)c1ccc(/C=C2/CCCC/C(=C\c3ccc(C(=N)N)cc3)C2=O)cc1`, the Ki was 0.015 µM on Serine protease 1 [1], 0.052 µM at Coagulation factor X and 0.12 µM on Prothrombin.

In turn, `CN(C)C(=N)c1ccc(/C=C2/CCCC/C(=C/c3ccc(C(=N)N)cc3)C2=O)cc1` showed a Ki on Serine protease 1 [1] of 0.09 µM.

Turning to `N=C(N)c1ccc(/C=C2\CCCCCC/C(=C\c3ccc(C(=N)N)cc3)C2=O)cc1`, the Ki on Serine protease 1 [1] was 1.5 µM; at Coagulation factor X, 0.39 µM; at Prothrombin it was 3.7 µM.

`N=C(N)c1ccc(/C=C2\CCC/C(=C\c3ccc(C(=N)N)cc3)C2=O)cc1`: the Ki on Serine protease 1 [1] is 0.17 µM.

As for `N=C(N)c1ccc(/C=C2/CCCC/C(=C/c3ccc(C(N)=O)cc3)C2=O)cc1`, the Ki on Serine protease 1 [1] worked out at 0.69 µM; on Coagulation factor X, 0.05 µM; on Prothrombin, 0.11 µM.

In the case of `N=C(N)c1ccc(/C=C2/CC(c3ccccc3)C/C(=C\c3ccc(C(=N)N)cc3)C2=O)cc1` (stereo not drawn), the results for the Ki on Serine protease 1 [1], on Coagulation factor X and on Prothrombin were 0.16 µM, 0.395 µM and 0.325 µM, respectively.

With `CN(C)C(=N)c1ccc(/C=C2\CCCC/C(=C\c3ccc(C(=N)N)cc3)C2=O)cc1`, the Ki on Serine protease 1 [1] stood at 0.5 µM; at Coagulation factor X, 0.35 µM; at Prothrombin, 3.7 µM.

The compound `N=C(N)c1ccc(/C=C2/CCCCCCC/C(=C/c3ccc(C(=N)N)cc3)C2=O)cc1` came in with a Ki at Serine protease 1 [1] of 2.2 µM.

Take `N=C(N)c1ccc(/C=C2\CC(C(=O)O)C/C(=C\c3ccc(C(=N)N)cc3)C2=O)cc1` (stereo not drawn): the results for the Ki at Serine protease 1 [1], at Coagulation factor X and on Prothrombin were 0.88 µM, 24.4 µM and 21.5 µM, respectively.

With `N=C(N)c1ccc(/C=C2/CC(C(=O)O)C/C(=C/c3ccc(C(=N)N)cc3)C2=O)cc1` (stereo not drawn), the Ki was 0.43 µM at Serine protease 1 [1], 0.0069 µM on Coagulation factor X and > 50 µM at Prothrombin.

`CCOC(=O)N1C/C(=C/c2ccc(C(=N)N)cc2)C(=O)/C(=C\c2ccc(C(=N)N)cc2)C1`: the Ki came out at 0.02 µM at Serine protease 1 [1], 0.0025 µM at Coagulation factor X and 0.38 µM at Prothrombin.

Turning to `C/N=C(\N)c1ccc(/C=C2\CCCC/C(=C\c3ccc(C(=N)N)cc3)C2=O)cc1`, the affinity on Serine protease 1 [1], expressed as Ki, was 0.84 µM.

In the case of `N=C(N)c1ccc(/C=C2/CCCCCCC/C(=C\c3ccc(C(=N)N)cc3)C2=O)cc1`, the inhibitory constant (Ki) came out at 2.1 µM on Serine protease 1 [1] and 0.15 µM on Prothrombin.

`N=C(N)c1ccc(/C=C2/CC/C(=C\c3ccc(C(=N)N)cc3)C2=O)cc1`: the figures for the Ki at Serine protease 1 [1], at Coagulation factor X and on Prothrombin were 0.73 µM, 0.23 µM and 19.2 µM, respectively.

Regarding `N=C(N)c1ccc(/C=C2\CCCCC/C(=C\c3ccc(C(=N)N)cc3)C2=O)cc1`, the Ki at Serine protease 1 [1] is 0.31 µM; on Coagulation factor X, 1.8 µM; at Prothrombin, 2.1 µM.

On to `C/N=C(/N)c1ccc(/C=C2/CCCC/C(=C\c3ccc(C(=N)N)cc3)C2=O)cc1`, for which the figures for the inhibition constant (Ki) on Serine protease 1 [1], at Coagulation factor X and at Prothrombin were 0.155 µM, 0.5 µM and 0.36 µM, respectively.

With `COC(=O)C1C/C(=C/c2ccc(C(=N)N)cc2)C(=O)/C(=C/c2ccc(C(=N)N)cc2)C1` (stereo not drawn), the Ki at Serine protease 1 [1] was 0.224 µM; at Coagulation factor X, > 0.5 µM; on Prothrombin, 0.6 µM.

As for `N=C(N)c1ccc(/C=C2/CCCCCC/C(=C/c3ccc(C(=N)N)cc3)C2=O)cc1`, the results for the Ki on Serine protease 1 [1], at Coagulation factor X and at Prothrombin were 0.19 µM, 0.0028 µM and 0.29 µM, respectively.

For the compound `CCOC(=O)N1C/C(=C\c2ccc(C(=N)N)cc2)C(=O)/C(=C/c2ccc(C(=N)N)cc2)C1`, the Ki was 0.125 µM at Serine protease 1 [1], > 5 µM at Coagulation factor X and 3.3 µM on Prothrombin.
